# According to the EternaBench riboswitch data:
# Test system: MS2 coat protein
# Test: apparent Kd, MS2 coat protein; higher = weaker binding; RNA-MaP array
# Summary of the method: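 RNA designs were transcribed from sequenced DNA templates on an Illumina sequencing chip and then incubated at room temperature with fluorescently labeled MS2 coat protein at 1.5 nM to 3 μM, with or without input ligand, in Tris-HCl pH 7.5 buffer containing KCl, MgCl2, BSA, DTT, tRNA and Tween20. Incubation lasted 0.8–1.5 h at the lowest protein concentrations and 10–20 min at the highest. Apparent Kd is the median of binding-curve fits made for each cluster. Designs measured on fewer than 10 clusters were excluded.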
# [1] = designed as: OFF switch for flavin mononucleotide, no ligand
# [2] = ligand present: flavin mononucleotide, designed as: OFF switch for flavin mononucleotide
# [3] = designed as: ON switch for flavin mononucleotide, no ligand
# [4] = ligand present: flavin mononucleotide, designed as: ON switch for flavin mononucleotide
# [5] = designed as: OFF switch for tryptophan, no ligand
# [6] = ligand present: tryptophan, designed as: OFF switch for tryptophan
Sequence,apparent Kd [1] [nM],apparent Kd [2] [nM],apparent Kd [3] [nM],apparent Kd [4] [nM],also measured
UAAAUCGAAGGAUAUACAUGUACAAGUAUCCGUCAAAGAGCACAUGAGGAUCACCCAUGUAGAAGGUCGACUAA,19.2,57.6,–,–,–
UACCUUAUUGUUAGGAUAUGCAGAUACAAAGGUGAGCAGAAGGAACAUGAGGAUCACCCAUGUAAAAUAAUAAA,16.6,48,–,–,–
CCGCCACUACAUGAGGAUCACCCAUGUGAACCGUAGAACAUGAGAAGGUGCCUAAAGCUCGAGGGCAAGGAUAUCAACCGCCGC,–,–,125,97.5,–
GUGAAACAUGAGGAUCACCCAUGUCAGGAUAUACUAAUGUCCGCUCGAUUGGACCUGUGUAGAAGGGACUGUGA,12.7,17.6,–,–,–
AAAACAUGAGGAUCACCCAUGUCCAAAUAAAUACACGGAACUAGAAGGGAAAAUCGAAAUUAAUAUCAGGAUAUAGGCAAAGCA,–,–,53,42.2,–
AAACGCUAUGCGGCCGCCACUAAGGUUGGCGUCUAUGUCGUUUAAGACAUGAGGAUCACCCAUGUUAGGACCGGGCAUGUCCGCG,–,–,–,–,apparent Kd [5]: 21.2 nM; apparent Kd [6]: 21.1 nM
UAUUCUGACACAGAUACCAGUCAAUUCCGUGGCAAGUGCUACAUGAGGAUCACCCAUGUCGACCCUUGGCAGCUGAAGAGAUACA,–,–,–,–,"apparent Kd (designed as: OFF switch for theophylline, no ligand): 12.1 nM; apparent Kd (ligand present: theophylline, designed as: OFF switch for theophylline): 14.1 nM"
AGUUAGCCUGAUGAGGAUAUACACGCCCGGACAUGAGGAUCACCCAUGUUAACAAGUUAGCUAUUGUAGAAGGCAUCGAGGUGAUG,–,–,44.8,33.5,–
UUAACAUGAGGAUCACCCAUGUGAAGCCGGCGAUGAAUAGUACAGGAUAUCGAAUACCGCCUAGACGAGAAGGGUAUCAAUCGG,–,–,14.2,12.7,–
GCAAGGUUUGUAGGAUAUCGCGUGUGAUUGAACAUGAGGAUCACCCAUGUGGAGGUUCCAUUAUCCGAGAAGGACAAGACUCGA,155,84.2,–,–,–
AACCUACAUGAGGAUCACCCAUGUGAGGAUAUUGCGGUUCUUAGCAUGAGAACCAUACCAAGAAGGCACAGGGC,7.53,23.2,–,–,–
ACCGGAAAAGGAUAUCGAAUUAGCAACAUGAGGAUCACCCAUGUCUGUCGCUCGUGUAUUCGAGAAGGUUUCGCCC,4.96,5.34,–,–,–
UGCGUGGGAAAGAAGGCGUCCGAAUUGUGGCCACGAGGAUAUUUCCGGCGCACAUGAGGAUCACCCAUGUUCAGCUGGUAGCGU,–,–,32.5,22.1,–
CCGAACAUGAGGAUCACCCAUGUAUCCGAGCGAGGACCGGUACGGCCGCCACUCGAACUGCACCGGAAAAGGGAAACACCGAUCC,–,–,–,–,"apparent Kd (designed as: ON switch for tryptophan, no ligand): 56.2 nM; apparent Kd (ligand present: tryptophan, designed as: ON switch for tryptophan): 61.8 nM"
UAUAUGAAGGGAGGAUAUGACCGAGAGUAAAUGUCAGAAGGCCCGUUUCUUCACCAACGUCCGGUACAUGAGGAUCACCCAUGU,–,–,11.3,8.86,–
GUGCGCGUAAAAGGAUAUUCGGAUGAUAGAACUCGAAACUACAUGAGGAUCACCCAUGUCAAGAAGAAGAAGGUUUGGCGAAAU,57.1,31.7,–,–,–
AGCAUGGUUGGAGGAUAUUCCGCCGUAGUGCUGAAUCCCGGACAUGAGGAUCACCCAUGUGAGCGGAAGAAGGCCAAGUUGUCC,15.5,63.2,–,–,–
UUCUACAUGAGGAUCACCCAUGUCCCUGGGACCCUUGCAUCCAGAAGGCACGACUAGAUGGUGUGUGAGGAUAUGGAGGCGCUU,162,144,–,–,–
CCAACAACGGAGAAGGCGUGACUGGUUUCACAGACAGUGUGGCACAUGAGGAUCACCCAUGUGAACGAGGAUAUCCGUGUGCGA,–,–,11.6,7.4,–
AACAAGGAAGGAUAUACAUGAGGAUCACCCAUGUCACUAGGGCCUCCCGCUUCGCUGUGUAGAAGGACCAUGAA,9.74,8.89,–,–,–
CCUCACGAAAUCGAUGAAAGCAUGUGGCACCGAGGACCGGUACGGCCGCCACUCGCAUCCACACAUGAGGAUCACCCAUGUAAGA,–,–,–,–,apparent Kd [5]: 39.3 nM; apparent Kd [6]: 51.6 nM
CUCGCUAAAGUAGGAUAUACACAGACAUGAGGAUCACCCAUGUAACGAUGAACCCUUAUUAGAUGGUAGAAGGACUCAAGGCCG,13.1,–,–,–,–
CACUACUCCCAAGGAUAUUACGCUACAAAUCUUACUAACAUGAGGAUCACCCAUGUUCGGAACGGAAAGAAGGUGGGCUUAUAC,–,–,9.38,8.22,–
